Test results reported in the M2OR odorant receptor database.

Experiments:
Conditions in all cases: stereoisomer not certain
OR6C3 (Homo sapiens) = OR6C3 (Homo sapiens) (UniProt Q9NZP0)
How it was run: (§1)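 Whether a receptor–molecule pair is responsive (active) rests on the original authors' judgment that its measured signal was statistically different from baseline. Pairs without that judgment are non-responsive (inactive). Sources used varied assay methods, commonly transient luciferase assays in mammalian cell lines.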

OR6C4 (Homo sapiens) = OR6C4 (Homo sapiens) (UniProt Q8NGE1)
Chain of OR6C4 (Homo sapiens) (Q8NGE1 whole entry): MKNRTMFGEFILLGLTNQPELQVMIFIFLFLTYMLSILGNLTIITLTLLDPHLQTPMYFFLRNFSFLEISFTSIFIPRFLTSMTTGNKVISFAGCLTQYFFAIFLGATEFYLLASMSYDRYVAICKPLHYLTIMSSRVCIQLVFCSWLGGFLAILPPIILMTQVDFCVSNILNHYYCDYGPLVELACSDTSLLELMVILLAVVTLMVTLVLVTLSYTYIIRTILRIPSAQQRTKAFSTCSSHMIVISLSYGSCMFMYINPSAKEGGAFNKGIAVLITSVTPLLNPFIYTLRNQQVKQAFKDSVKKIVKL
How it was run: as §1

OR6C6 (Homo sapiens) = OR6C6 (Homo sapiens) (UniProt A6NF89)
Chain of OR6C6 (Homo sapiens) (A6NF89 whole entry): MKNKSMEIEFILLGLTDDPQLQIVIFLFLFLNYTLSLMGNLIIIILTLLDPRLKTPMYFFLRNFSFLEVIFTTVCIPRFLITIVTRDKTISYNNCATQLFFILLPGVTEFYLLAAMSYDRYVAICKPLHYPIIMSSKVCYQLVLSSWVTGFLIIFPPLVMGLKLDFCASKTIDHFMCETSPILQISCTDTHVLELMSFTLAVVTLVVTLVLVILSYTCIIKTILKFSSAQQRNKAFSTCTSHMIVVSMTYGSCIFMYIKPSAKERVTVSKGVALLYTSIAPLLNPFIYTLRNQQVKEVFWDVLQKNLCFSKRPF
How it was run: as §1

OR6C65 (Homo sapiens) = OR6C65 (Homo sapiens) (UniProt A6NJZ3)
Chain of OR6C65 (Homo sapiens) (A6NJZ3 whole entry): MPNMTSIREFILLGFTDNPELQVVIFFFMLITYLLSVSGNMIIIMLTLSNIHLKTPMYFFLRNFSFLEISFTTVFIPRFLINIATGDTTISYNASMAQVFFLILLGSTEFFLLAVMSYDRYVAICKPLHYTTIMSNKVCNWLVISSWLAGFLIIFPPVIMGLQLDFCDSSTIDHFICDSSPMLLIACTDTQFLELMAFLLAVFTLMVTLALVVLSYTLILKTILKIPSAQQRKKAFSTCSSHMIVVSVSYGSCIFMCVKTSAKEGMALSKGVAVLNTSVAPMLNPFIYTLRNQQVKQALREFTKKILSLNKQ
How it was run: as §1

OR6C68 (Homo sapiens) = OR6C68 (Homo sapiens) (UniProt A6NDL8)
Chain of OR6C68 (Homo sapiens) (A6NDL8 whole entry): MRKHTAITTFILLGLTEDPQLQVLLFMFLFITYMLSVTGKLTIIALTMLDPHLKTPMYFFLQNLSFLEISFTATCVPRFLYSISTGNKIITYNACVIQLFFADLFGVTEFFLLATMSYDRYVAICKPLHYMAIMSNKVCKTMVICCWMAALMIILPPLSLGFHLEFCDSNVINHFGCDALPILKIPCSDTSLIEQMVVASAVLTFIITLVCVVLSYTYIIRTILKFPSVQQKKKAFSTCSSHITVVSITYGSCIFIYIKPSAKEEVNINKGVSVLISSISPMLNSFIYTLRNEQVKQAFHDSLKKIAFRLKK
How it was run: as §1

OR6C70 (Homo sapiens) = OR6C70 (Homo sapiens) (UniProt A6NIJ9)
Chain of OR6C70 (Homo sapiens) (A6NIJ9 whole entry): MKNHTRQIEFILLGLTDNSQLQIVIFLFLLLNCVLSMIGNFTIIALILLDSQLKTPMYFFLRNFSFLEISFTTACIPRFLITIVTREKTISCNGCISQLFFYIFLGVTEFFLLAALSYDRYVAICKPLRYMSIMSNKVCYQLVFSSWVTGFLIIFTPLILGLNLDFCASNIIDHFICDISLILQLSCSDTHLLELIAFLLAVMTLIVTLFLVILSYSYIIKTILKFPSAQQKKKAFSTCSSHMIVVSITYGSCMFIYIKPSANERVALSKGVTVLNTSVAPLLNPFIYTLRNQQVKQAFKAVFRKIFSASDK
How it was run: as §1

OR6C74 (Homo sapiens) = OR6C74 (Homo sapiens) (UniProt A6NCV1)
Chain of OR6C74 (Homo sapiens) (A6NCV1 whole entry): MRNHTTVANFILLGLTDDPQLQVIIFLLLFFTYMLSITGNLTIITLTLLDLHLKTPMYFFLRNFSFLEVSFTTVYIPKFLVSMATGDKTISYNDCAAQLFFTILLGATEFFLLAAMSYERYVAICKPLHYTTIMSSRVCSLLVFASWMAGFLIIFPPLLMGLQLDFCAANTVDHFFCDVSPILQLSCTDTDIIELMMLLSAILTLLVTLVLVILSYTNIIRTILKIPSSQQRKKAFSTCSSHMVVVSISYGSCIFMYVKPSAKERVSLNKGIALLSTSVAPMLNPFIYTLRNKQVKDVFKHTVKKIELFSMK
How it was run: as §1

OR6C75 (Homo sapiens) = OR6C75 (Homo sapiens) (UniProt A6NL08)
Chain of OR6C75 (Homo sapiens) (A6NL08 whole entry): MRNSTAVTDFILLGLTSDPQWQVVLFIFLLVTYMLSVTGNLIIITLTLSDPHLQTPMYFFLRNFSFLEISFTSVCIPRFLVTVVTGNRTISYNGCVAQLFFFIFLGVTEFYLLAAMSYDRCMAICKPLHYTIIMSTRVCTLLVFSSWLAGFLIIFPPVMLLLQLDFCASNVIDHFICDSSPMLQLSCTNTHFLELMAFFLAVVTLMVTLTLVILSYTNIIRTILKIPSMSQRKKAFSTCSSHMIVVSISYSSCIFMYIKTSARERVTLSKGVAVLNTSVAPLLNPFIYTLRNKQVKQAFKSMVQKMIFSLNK
How it was run: as §1

OR6C4 = tested on: OR6C4
Chain of OR6C4 (as listed by the source): as the sequence (Q8NGE1 whole entry) above, with I37V counted along it
How it was run: as §1

OR6C6 M6I = tested on: OR6C6 M6I
Chain of OR6C6 M6I (as listed by the source): as the sequence (A6NF89 whole entry) above, with M6I counted along it
How it was run: as §1

Measured: odorant receptor agonist call;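 further: active if original authors judged signal statistically different from baseline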

Chain of OR6C3 (Homo sapiens) (Q9NZP0 whole entry): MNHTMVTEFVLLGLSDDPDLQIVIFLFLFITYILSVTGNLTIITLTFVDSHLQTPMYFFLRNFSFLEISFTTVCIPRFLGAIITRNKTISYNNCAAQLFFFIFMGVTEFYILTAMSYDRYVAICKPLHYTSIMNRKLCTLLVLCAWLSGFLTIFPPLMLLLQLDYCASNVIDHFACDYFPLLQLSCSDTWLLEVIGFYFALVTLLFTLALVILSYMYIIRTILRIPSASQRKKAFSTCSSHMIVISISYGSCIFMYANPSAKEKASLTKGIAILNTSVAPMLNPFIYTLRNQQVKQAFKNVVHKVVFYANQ

Cc1c([N+](=O)[O-])c(C)c([N+](=O)[O-])c(C(C)(C)C)c1[N+](=O)[O-]
not listed: OR6C4 | OR6C6 M6I
inactive: all other assays above

C=CCOC(=O)Cc1ccccc1
inactive: all assays above
